Among all 2,300 compounds or so, fewer than 10 were called active.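 The calls were made as follows: active = duplicate-mean ratio percent above the mean of iodide-only control wells, which defines zero, plus 5 of their SD; inactive = the rest.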 Only a sample is shown.
target: Chloride channel protein 1 (Rattus norvegicus) (UniProt P35524); test: ClC-1 chloride channel inhibition, selectivity assay for TMEM16A inhibitor project, cell-based, voltage-dependent ClC-1 (AID 652236); settings: CHO ClC-1-YFP, iodide influx fluorescence quench; at 10 µM; iodide control reads 0, buffer control 100;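 also: higher percent means stronger block of ClC-1 iodide influx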
Procedure, shortened: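 Material – ClC-1 CHO cells with mutant YFP H148Q/I152L · Buffer or medium – HBSS-HEPES pH 7.4, sodium gluconate substituted for NaCl · Schedule – compound 20 min, RT · Detection – YFP fluorescence quench kinetics · Controls – buffer, iodide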

Sequence of Chloride channel protein 1 (Rattus norvegicus) (P35524 whole entry, looked up): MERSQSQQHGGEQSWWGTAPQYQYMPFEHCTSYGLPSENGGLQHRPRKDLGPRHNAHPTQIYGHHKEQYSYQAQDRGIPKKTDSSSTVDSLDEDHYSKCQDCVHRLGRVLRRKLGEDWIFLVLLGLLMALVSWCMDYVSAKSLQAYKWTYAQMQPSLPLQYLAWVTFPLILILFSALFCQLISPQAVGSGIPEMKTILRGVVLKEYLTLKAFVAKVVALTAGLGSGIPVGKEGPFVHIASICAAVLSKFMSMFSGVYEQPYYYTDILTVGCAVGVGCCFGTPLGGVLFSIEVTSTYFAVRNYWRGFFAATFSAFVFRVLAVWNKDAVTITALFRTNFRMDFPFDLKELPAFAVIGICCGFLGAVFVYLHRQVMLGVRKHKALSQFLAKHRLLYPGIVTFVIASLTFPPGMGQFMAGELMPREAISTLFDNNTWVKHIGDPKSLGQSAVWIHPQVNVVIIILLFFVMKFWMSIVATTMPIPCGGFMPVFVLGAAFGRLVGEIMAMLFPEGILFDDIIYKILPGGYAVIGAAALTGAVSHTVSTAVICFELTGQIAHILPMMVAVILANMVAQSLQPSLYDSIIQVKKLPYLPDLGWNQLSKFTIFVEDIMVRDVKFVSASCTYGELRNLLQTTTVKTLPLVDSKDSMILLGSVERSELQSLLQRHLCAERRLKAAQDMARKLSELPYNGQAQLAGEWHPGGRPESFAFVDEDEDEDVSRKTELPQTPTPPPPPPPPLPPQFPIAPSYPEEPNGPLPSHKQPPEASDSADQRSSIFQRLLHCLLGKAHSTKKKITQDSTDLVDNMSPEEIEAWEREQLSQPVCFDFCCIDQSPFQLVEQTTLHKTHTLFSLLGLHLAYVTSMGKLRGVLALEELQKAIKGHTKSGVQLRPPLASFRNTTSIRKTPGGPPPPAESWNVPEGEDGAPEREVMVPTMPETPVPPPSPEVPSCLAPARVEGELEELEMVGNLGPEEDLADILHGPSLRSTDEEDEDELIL

Ratio percent, inactive:
S=C(NCC1CCCO1)N1CCN(c2ccc(Cl)c(Cl)c2)CC1 (configuration not stated) -16.5%
COc1ccc(Cl)cc1NC(=O)CCS(=O)(=O)c1cc2c(cc1C)NC(=O)CO2 -11%
CCc1cc2c(N3CCN(c4nnc(CC)s4)CC3)ncnc2s1 -5%
Cc1cccc(-n2c(SCC(N)=O)nc3c(c2=O)C2(CCCCC2)Cc2ccccc2-3)c1 -9.5%
Cc1ccc(-c2csc(-c3c[nH]c4ccccc34)n2)cc1 -9.5%
CCCCCc1ccc(-c2ccc(C(=O)O)cc2)nc1 -6%
Cn1c(=O)n(C)c2cc(S(=O)(=O)N3CCCc4ccccc43)ccc21 -7.5%
O=C(Nc1ccccc1)c1ccccc1NC(=O)C(F)(F)F -15%
Cc1ccc(NC(=O)C(C)c2cccc(C(=O)c3ccccc3)c2)cc1 (configuration not stated) -13.5%
CSc1cccc(NC(=S)N(C(C)C)C(C)c2ccccn2)c1 (configuration not stated) -3%
CC(C)(C)C(=O)/C(C#N)=C/c1ccc(O)cc1 -8%
C=C(C)Cn1c(C)cc(C)c(S(=O)(=O)c2ccccc2C)c1=O -6%
CCCOc1ccc(Cc2c(Cl)nc(SC)nc2NC)cc1 -27.5%
CC(NC(=O)c1ccco1)C(=O)Nc1nc(-c2ccccn2)cs1 (configuration not stated) -2.5%
Cc1ccc2c(c1)N(CC(=O)N1CCCc3ccccc31)C(=O)C(C)O2 (configuration not stated) -3%
Cn1c(CCN2CCCCCC2)nc2cc(NC(=O)Nc3ccccc3)ccc21 -1.5%
Cc1cc(C)cc(NS(=O)(=O)c2ccc(Oc3ncc(C(F)(F)F)cc3Cl)cc2)c1 -9.5%
CN(c1cccc(NC(=O)c2ccc(CN3CCc4ccccc4C3)cc2)c1)S(C)(=O)=O -8%
COc1ccc(S(=O)(=O)NCCCCOc2ccc(Cl)cc2)cc1 -32.5%
COc1ccc(NC(=O)C2=CC(c3ccc(OC)c(OC)c3)=NS(=O)(=O)N2C)cc1 -3.5%
Cc1ccccc1-n1nnnc1SCCCC(=O)c1ccc(F)cc1 -11%
COc1ccc(-c2nc(CCNC(=O)c3ccc(Br)o3)cs2)cc1 -12%
O=C(CN1CCN(C(=S)NC2CCCC2)CC1)Nc1ccc(Oc2ccccc2)cc1 -15.5%
CCOC(=O)C1CCN(c2ncnc3c2oc2ccc(Br)cc23)CC1 -36.5%
Cc1cc(C=O)c(C)n1-c1ccc(NC2CCCCC2)c([N+](=O)[O-])c1 -10.5%
O=C(O)c1ccc(NC(=O)C2CCCCC2)cc1 -7%
Cc1nc(CNS(=O)(=O)c2ccc(Oc3ccccc3)cc2)cs1 -6.5%
S=C(NCc1cccs1)Nc1ccc(Cl)cc1 -12.5%
N#CC1=C(SCc2ccccc2)NC(=O)C(C#N)C12CCCC2 (configuration not stated) -12.5%
C=CCSc1nsc(NC(=O)Nc2cccc(C(C)=O)c2)n1 -15.5%
O=C(Nc1nc(-c2ccc3c(c2)OCO3)cs1)c1ccncc1 -13.5%
CCC(=O)Nc1ccc2nc(C)n(Cc3ccccc3Cl)c(=O)c2c1 -2%
O=C(N/N=C/c1cc(Cl)cc([N+](=O)[O-])c1O)C(O)(c1ccccc1)c1ccccc1 -7%
O=S1(=O)CCN(Cc2ccccc2Cl)CC1 -3.5%
O=C(NC(=S)Nc1ccccc1C(=O)O)c1ccc(-c2ccc(Br)cc2)o1 -15%
O=C(COC(=O)CCc1c[nH]c(=O)[nH]1)Nc1ccccc1Cl -14%
c1ccc(-c2nnc(SCc3nc4ccccc4[nH]3)o2)cc1 -14%
O=C1c2ccccc2C(Nc2ccc3c(c2)OCCO3)N1Cc1ccco1 (configuration not stated) -13%
Cc1ccc(NC(=O)CN(C)CC(=O)Nc2cccc(F)c2)cc1[N+](=O)[O-] -20.5%
COC(=O)c1ccc(COC(=O)c2c(C)nn(Cc3ccccc3Cl)c2Cl)o1 -2%
CCn1nccc1C(=O)Nc1ccc(S(=O)(=O)NC23CC4CC(CC(C4)C2)C3)cc1 -8.5%
COc1ccc2[nH]cc(/C=C(/C#N)S(=O)(=O)c3ccccc3)c2c1 -11.5%
CC1=NN(c2cccc(Cl)c2)C(=O)C12CC(C)=C(C)CS2 (configuration not stated) -13.5%
O=C(CSCc1ccc(Cl)cc1)N1CCN(Cc2ccc3c(c2)OCO3)CC1 2.5%
COc1ccc(CCC(=O)c2ccc(OC)cc2)cc1 -4%
Fc1ccc2[nH]c3c(N4CCSCC4)ncnc3c2c1 -36.5%
O=C(CNCCC1=CCCCC1)Nc1ccccc1N1CCCCCC1 -9%
CN(C)c1cc[n+](Cc2ccccc2)cc1 -5%
Cc1ccc(-n2[nH]c(C)c(/C=N/N3C(=O)c4cccc5cccc(c45)C3=O)c2=O)cc1 -16%
Cc1nc(SCC(=O)N2CCc3ccccc3C2)c2c(C)c(C)sc2n1 -16%
O=C(NCCc1ccc2c(c1)OCCO2)c1cc2ccccc2o1 -21%
Cc1ccc(F)cc1NC(=O)Cc1nn(C)c(=O)c2ccccc12 -14%
Cc1ccc(N)cc1-n1c(C)ccc1C -8%
CCOC(=O)C(Sc1ncc(C#N)c(N)n1)C(C)C (configuration not stated) -18%
Fc1ccc(CSc2nnc(-c3cc4c(s3)-c3ccccc3CC4)o2)cc1 -3%
N#Cc1nc(COc2ccc(-c3ccccc3)cc2)oc1NCc1cccnc1 -19%
Cc1nc2c(C(=O)NCc3ccc4c(c3)OCO4)c[nH]n2c(=O)c1Cc1ccccc1F -1.5%
COc1cc(CC(=O)Nc2nc(-c3ccc(F)c(F)c3)cs2)cc(OC)c1OC -7%
CN(Cc1cccnc1)C(=O)c1cc(COc2ccc3ncccc3c2)on1 -24%
Cc1ccc(-c2noc(CSc3nnnn3-c3ccccc3)n2)cc1 -1.5%
S=C(NCc1ccc(Cl)cc1)NC12CC3CC(CC(C3)C1)C2 -20.5%
Cc1[nH]n(-c2cccc(Cl)c2)c(=O)c1-c1ccc(Cl)cc1 -15%
COC(=O)c1ccc(NC(=O)c2ccccc2NS(=O)(=O)c2ccccc2)cc1 -22.5%
Cc1noc(C)c1COC(=O)c1cc2ccccc2cc1O -10.5%
CCOC(=O)N1CC=C2C(C#N)=C(N)C(C#N)(C#N)[C@H](c3cccs3)[C@H]2C1 -6.5%
CCOC(=O)c1cccc(NC(=O)CCn2nnc3ccccc32)c1 -15%
COc1cccc(CNS(=O)(=O)c2ccc3c(c2)CC(C)N3C(=O)C2CCC2)c1 (configuration not stated) -19.5%
O=C(Nc1cccc(S(=O)(=O)Nc2ccc(Cl)cc2)c1)c1ccc2c(c1)OCCO2 -24.5%
Cc1nc2ccccc2cc1OCc1ccc(F)cc1 -17%
CCCC(=O)Nc1ccccc1N1CCN(C(=O)c2ccccc2)CC1 -12.5%
CC1CCN(C(=O)c2ccc(CSc3ccc(Cl)cc3)cc2)CC1 -22.5%
CC(=O)c1c(C)[nH]c(C(=O)COC(=O)c2cccc(S(=O)(=O)N(C)c3ccccc3)c2)c1C -31%
CN1c2ccc(C=O)c3c(C=O)ccc(c23)N(C)C1(C)C -24.5%
COc1ccc(C(=O)NC2CCCc3c2cnn3-c2cccc(C)c2C)c(OC)n1 (configuration not stated) -21.5%
COc1ccc(CNc2nnnn2C)cc1 -10.5%
CCOC(=O)C1=C(CN2CCc3ccccc32)NC(=O)NC1c1cccc([N+](=O)[O-])c1 (configuration not stated) -12%
CSc1nnc2c(n1)OC(c1ccsc1)N(C(C)=O)c1ccccc1-2 (configuration not stated) -3.5%
Cc1nc(C)c(-c2csc(NCCc3ccccc3)n2)s1 -9%
CSc1nsc(NC(=O)Nc2ccccc2)n1 -7.5%
N#Cc1nc(N)nc(N(c2ccccc2)c2ccccc2)n1 -2%
CCCc1cc(=S)n2c([nH]c3ccccc32)c1C#N -9.5%
C=CCn1c(SCC(=O)Nc2nc3ccccc3s2)nnc1-c1ccccc1O -17.5%
CCCCNC(=O)CSc1nc2n[nH]c(C)c2c(=N)n1-c1cccc(Cl)c1C -4.5%
COc1ccc(OCC(=O)NCCc2ccc(S(N)(=O)=O)cc2)cc1 -14%
O=c1cc(C(F)(F)F)[nH]c(=O)n1C1CCCCC1 0%
Cc1ccc(-n2ncc3c(N4CCN(c5ccc(F)cc5)CC4)ncnc32)c(C)c1 -13%
Cc1cccc(N=Nc2c(O)[nH]c3ccc(F)cc23)c1 2.5%
Cc1ccc(C)c(N2CCN(C(=O)CCCCn3c(=O)[nH]c4ccccc4c3=O)CC2)c1 -2%
CC(C)CNC(=S)NNC(=O)c1nn(C)cc1Cl -14%
CCOC(=O)N1CCN(C(=O)c2ccc3c(c2)N(Cc2ccc(C)cc2)CCS3)CC1 -13%
Cc1ccc(C)c(N2CCN(S(=O)(=O)c3ccc4c(c3)oc(=O)n4C)CC2)c1 -27.5%
COc1ccc(-n2c(C)cc(C(=O)CSc3nnc(-c4cccs4)o3)c2C)cc1 -7%
Cn1c(CN2CCOCC2)nc2cc(NC(=O)c3ccc(Cl)cc3)ccc21 -9%
Cc1ccc2c(c1)N(S(=O)(=O)c1cc(-c3cc(C)no3)ccc1C)CCO2 -4%
Cc1ccc(N2C(=O)S/C(=C/c3cn(C)c4ccccc34)C2=O)cc1 -10%
CCCCn1ccnc1C(=O)c1cccc(S(=O)(=O)N2c3ccccc3CC2C)c1 (configuration not stated) -3%
CCN(CC)S(=O)(=O)c1ccc(N(C)Cc2ccc(C(F)(F)F)cc2)nc1 -9%
O=C(COc1ccccc1)NCc1ccc2c(c1)OCO2 -4.5%
Cc1ccc(C(=O)O)cc1-c1ccc(/C=C2\SC(=O)N(CC(=O)Nc3ccc4c(c3)OCO4)C2=O)o1 -5.5%
COc1ccc(CN(C)C(=O)CC(c2ccccc2)c2ccccc2)cc1 -8.5%
CC(=O)c1cc(CN2CCC(C(=O)Nc3cccc(-c4cscn4)c3)CC2)cs1 -16.5%
O=C1NC(=O)C2C1C(c1ccc([N+](=O)[O-])cc1)=NN2Cc1ccccc1 (configuration not stated) -32%
